Source: article PMC4470787 (Clinical cancer research : an official journal of the …, 2015)
“Also recorded” adds a separate entry of the source.

Experiments:
[1] = system: pS6RP, p4EBP1 (Thr37/46), pAkt (Ser473); type: in vivo, human; settings: 5 of 8 tested samples; 24 h after first dose; both 5 mg and 10 mg dose levels
[2] = system: mTOR targets (S6RP pS235-S236, S6RP pS240-S244, 4EBP1) and Akt; assay: Reverse phase protein array; type: in vivo, human
Summary of the method: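 Peripheral blood proteins from 10 patients (3 on 5 mg/day, 7 on 10 mg/day everolimus) were lysed as for western blots, taken before (C1D0) and 24 h after (C1D1) the first dose. The reverse phase protein array probed mTOR pS2448, p70S6K pT389, S6RP pS235-S236 and pS240-S244, 4EBP1 pS65 and pT37-T46, and Akt pS473 and pT308. Phospho/total ratios were compared between days 0 and 1.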

[3] = Everolimus whole blood pharmacokinetics; type: in vivo, human
Summary of the method: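 Patients with relapsed/refractory ALL took oral everolimus (5 or 10 mg/day, continuous from Cycle 1 Day 0) with HyperCVAD. Whole blood was collected in EDTA tubes 1, 2, 5, 8 and 24 h post-dose on Days 1 and 15 of Cycles 1 and 2 and held at 4°C. Drug levels were measured by validated HPLC-MS/MS with sirolimus internal standard. Cmax, Tmax, t1/2, Ke, CL, AUC0-∞ and V came from non-compartmental analysis.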

[4] = system: patients with relapsed or refractory hematologic malignancies; settings: phase I study at UT/MDACC; cited from earlier work
[5] = system: patients with relapsed/refractory acute lymphoblastic leukemia
[6] = system: relapsed/refractory acute lymphoblastic leukemia; assay: Phase I/II study: response and survival with everolimus plus HyperCVAD; type: in vivo, human
[7] = system: mTOR-sensitive, inflammation-associated and miR-21 target gene sets; type: in vivo, human
Summary of the method: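 Peripheral blood was sampled from 5 patients before (C1D0) and 24 h after (C1D1) the first oral everolimus dose. RNA was TRIzol-extracted, isopropanol-precipitated and 70% ethanol-washed, accepted at integrity number >7, and amplified/biotinylated via oligo(dT) reverse transcription and T7 transcription with biotin-UTP. It was hybridised to HumanHT-12 v4 bead chips and analysed by gene set enrichment analysis.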

[8] = 1 of 24 patients, everolimus with HyperCVAD
[9] = all 24 patients, everolimus with HyperCVAD
[10] = patients in first salvage, everolimus with HyperCVAD
[11] = patients in second salvage and beyond, everolimus with HyperCVAD

With CO[C@H]1C[C@@H]2CC[C@@H](C)[C@@](O)(O2)C(=O)C(=O)N2CCCC[C@H]2C(=O)O[C@H]([C@H](C)C[C@@H]2CC[C@@H](OCCO)[C@H](OC)C2)CC(=O)[C@H](C)/C=C(\C)[C@@H](O)[C@@H](OC)C(=O)[C@H](C)C[C@H](C)/C=C/C=C/C=C/1C [everolimus] the “samples with reduced phosphorylation of S6RP (western blot)” value [1] was 62%, the “phosphorylation of S6RP pS235-S236 (RPPA)” value ([2]; 10 patients, 1-sided paired t-test P=0.007) was “inhibited phosphorylation” and the “phosphorylation of S6RP pS240-S244 (RPPA)” value ([2]; 10 patients, 1-sided paired t-test P=0.01) was “inhibited phosphorylation”. For the same compound, the “phosphorylation of 4EBP1, Akt, or other proteins” value ([2]; 24 h after first dose) was “No significant decreases; also recorded: No statistically significant differences”, the “phosphorylation of S6RP at pS235-S236 and pS240-S244 sites” value ([2]; everolimus 5 mg/day, RPPA and western blot) was “sufficiently blocked” and the “degree of inhibition of proteins or phosphorylated forms, 5 mg/day vs 10 mg/day” value ([2]; including Akt targets cyclin D1, FOXO3A, PRAS40 and Mcl-1) was “did not differ”. The “patients with elevation of PTEN levels by RPPA” value ([2]; of 10 patients with serial analysis) was “Five”, the “AUC and Cmax at steady state (C1D15 and C2D0) versus literature” value ([3]; 10-mg/day dose) was “higher than in previous published studies” and the “trough levels of everolimus, association” value ([3]; in vivo) was “not associated with response or toxicity”. For the same compound, the “AUC and Cmax between everolimus 5 mg/day and 10 mg/day” value ([3]; whole blood) was “dose-proportional”, the “tolerability of single-agent everolimus” value [4] was “well tolerated at a dose of 10 mg daily” and the “Cardiac: Pericardial effusion, G1/2” value ([5]; human, in vivo) was 0 N (%). For the same compound, the “Cardiac: Pericardial effusion, G3/4” value ([5]; human, in vivo) was 2 (8) N (%), the “Cardiac: Tachycardia, G1/2” value ([5]; human, in vivo) was 3 (13) N (%) and the “Cardiac: Tachycardia, G3/4” value ([5]; human, in vivo) was 1 (4) N (%). For the same compound, the “Constitutional: Fatigue, G1/2” value ([5]; human, in vivo) was 13 (54) N (%), the “Constitutional: Fatigue, G3/4” value ([5]; human, in vivo) was 0 N (%) and the “Constitutional: Headache, G1/2” value ([5]; human, in vivo) was 6 (25) N (%). The “Constitutional: Headache, G3/4” value ([5]; human, in vivo) was 4 (17) N (%), the “Gastrointestinal: Diarrhea, G1/2” value ([5]; human, in vivo) was 8 (33) N (%) and the “Gastrointestinal: Diarrhea, G3/4” value ([5]; human, in vivo) was 2 (8) N (%). For the same compound, the “Gastrointestinal: Nausea, G1/2” value ([5]; human, in vivo) was 9 (38) N (%), the “Gastrointestinal: Nausea, G3/4” value ([5]; human, in vivo) was 0 N (%) and the “Infection (one or more), G1/2” value ([5]; human, in vivo) was 0 N (%). For the same compound, the “Infection (one or more), G3/4” value ([5]; human, in vivo) was 23 (96) N (%), the “Metabolic: ALT/AST, G1/2” value ([5]; human, in vivo) was 14 (58) N (%) and the “Metabolic: ALT/AST, G3/4” value ([5]; human, in vivo) was 7 (29) N (%). For the same compound, the “Metabolic: Bilirubin, G1/2” value ([5]; human, in vivo) was 14 (58) N (%), the “Metabolic: Bilirubin, G3/4” value ([5]; human, in vivo) was 2 (8) N (%) and the “Metabolic: Hyperglycemia, G1/2” value ([5]; human, in vivo) was 7 (29) N (%). For the same compound, the “Metabolic: Hyperglycemia, G3/4” value ([5]; human, in vivo) was 12 (50) N (%), the “Mucositis/stomatitis, G1/2” value ([5]; human, in vivo) was 10 (42) N (%) and the “Mucositis/stomatitis, G3/4” value ([5]; human, in vivo) was 3 (13) N (%). The “Pulmonary: Dyspnea, G1/2” value ([5]; human, in vivo) was 1 (4) N (%), the “Pulmonary: Dyspnea, G3/4” value ([5]; human, in vivo) was 1 (4) N (%) and the “Pulmonary: Pleural effusions, G1/2” value ([5]; human, in vivo) was 1 (10) N (%). The “Pulmonary: Pleural effusions, G3/4” value ([5]; human, in vivo) was 2 (8) N (%), the “Renal: Renal insufficiency, G1/2” value ([5]; human, in vivo) was 0 N (%) and the “Renal: Renal insufficiency, G3/4” value ([5]; human, in vivo) was 4 (17) N (%). For the same compound, the “Renal: Urinary retention, G1/2” value ([5]; human, in vivo) was 1 (4) N (%), the “Renal: Urinary retention, G3/4” value ([5]; human, in vivo) was 0 N (%) and the “incidence of grade 3/4 hyperglycemia” value ([5]; human, in vivo) was 50%. The myelosuppression and neutropenia ([5]; human, in vivo) was “occurred in all 24 patients”, the “maximum tolerated dose (MTD) of everolimus” value ([5]; in combination with HyperCVAD, 3+3 design) was 5 mg/day and the “DLT at dose level 0” value ([5]; in vivo) was “no documented first or second cycle DLT”. For the same compound, the pneumonitis ([5]; in vivo) was “No documented cases”, the “CR without platelet recovery (CRp)” value [6, 8] was 4% and the “CR without recovery of counts (CRi)” value [6, 8] was 4%. For the same compound, the “partial response (PR)” value ([6]; 2 of 24 patients, everolimus with HyperCVAD) was 8%, the “response in T-ALL patients” value ([6]; 5 of 10 heavily pretreated T-ALL patients, everolimus with HyperCVAD) was 50% and the “response in B-ALL patients” value ([6]; 5 of 13 patients (all CR), everolimus with HyperCVAD) was 39%. The “complete remission (CR)” value ([6]; 6 of 24 patients, everolimus with HyperCVAD) was 25%, the “response (CR/CRp) in first salvage” value ([6]; 7 of 11 patients, everolimus with HyperCVAD) was 64% and the “responses beyond second salvage” value ([6]; 10 patients, everolimus with HyperCVAD) was “no responses”. For the same compound, the “median OS” value ([6]; B-ALL patients, everolimus with HyperCVAD) was 23 weeks, the “median OS” value ([6]; T-ALL patients, everolimus with HyperCVAD) was 23 weeks and the “overall response rate (CR+CRp+CRi)” value [6, 9] was 33%. The “response noted (including PR)” value [6, 9] was 41%, the “no detectable MRD at response (multiparametric flow cytometry)” value ([6]; among patients who achieved CR/CRp/CRi) was 5 of the 8 and the “CRi in second salvage” value ([6]; everolimus with HyperCVAD) was 1 of 3. For the same compound, the “median EFS” value [6, 10] was 22 weeks, the “median OS” value [6, 10] was 29 weeks and the “median EFS” value [6, 11] was 7 weeks. For the same compound, the “median OS” value [6, 11] was 15 weeks, the complete cytogenetic response ([6]; responders with abnormal cytogenetics at diagnosis) was 3 patients and the “expression of mTOR-sensitive genes induced by overexpression of Akt (GSEA)” value ([7]; 5 patients, C1D0 vs C1D1) was “significantly reduced”. For the same compound, the “inflammation-associated genes (TNF, EGF, IL-6 induced) (GSEA)” value ([7]; 5 patients, C1D0 vs C1D1) was “similarly reduced”, the “target genes of miR-21 (GSEA)” value ([7]; 5 patients, C1D0 vs C1D1) was “increased” and the “patient samples with increased PTEN expression (microarray)” value ([7]; P=0.016) was 4 of the 5.
